Activity calls are given as the source filed them. The calls are words filed in the database; no cut-off is given here.
What was measured:
[1] = molecular target: T1, Protein deacetylase HDAC6 (Homo sapiens, UniProt Q9UBN7); experiment: Inhibition of full length recombinant human N-terminal GST-tagged HDAC6 expressed in baculovirus infected insect cells using RHK-K(Ac)-AMC as substrate after 90 mins by fluorescence assay
T1 sequence (Q9UBN7 whole entry): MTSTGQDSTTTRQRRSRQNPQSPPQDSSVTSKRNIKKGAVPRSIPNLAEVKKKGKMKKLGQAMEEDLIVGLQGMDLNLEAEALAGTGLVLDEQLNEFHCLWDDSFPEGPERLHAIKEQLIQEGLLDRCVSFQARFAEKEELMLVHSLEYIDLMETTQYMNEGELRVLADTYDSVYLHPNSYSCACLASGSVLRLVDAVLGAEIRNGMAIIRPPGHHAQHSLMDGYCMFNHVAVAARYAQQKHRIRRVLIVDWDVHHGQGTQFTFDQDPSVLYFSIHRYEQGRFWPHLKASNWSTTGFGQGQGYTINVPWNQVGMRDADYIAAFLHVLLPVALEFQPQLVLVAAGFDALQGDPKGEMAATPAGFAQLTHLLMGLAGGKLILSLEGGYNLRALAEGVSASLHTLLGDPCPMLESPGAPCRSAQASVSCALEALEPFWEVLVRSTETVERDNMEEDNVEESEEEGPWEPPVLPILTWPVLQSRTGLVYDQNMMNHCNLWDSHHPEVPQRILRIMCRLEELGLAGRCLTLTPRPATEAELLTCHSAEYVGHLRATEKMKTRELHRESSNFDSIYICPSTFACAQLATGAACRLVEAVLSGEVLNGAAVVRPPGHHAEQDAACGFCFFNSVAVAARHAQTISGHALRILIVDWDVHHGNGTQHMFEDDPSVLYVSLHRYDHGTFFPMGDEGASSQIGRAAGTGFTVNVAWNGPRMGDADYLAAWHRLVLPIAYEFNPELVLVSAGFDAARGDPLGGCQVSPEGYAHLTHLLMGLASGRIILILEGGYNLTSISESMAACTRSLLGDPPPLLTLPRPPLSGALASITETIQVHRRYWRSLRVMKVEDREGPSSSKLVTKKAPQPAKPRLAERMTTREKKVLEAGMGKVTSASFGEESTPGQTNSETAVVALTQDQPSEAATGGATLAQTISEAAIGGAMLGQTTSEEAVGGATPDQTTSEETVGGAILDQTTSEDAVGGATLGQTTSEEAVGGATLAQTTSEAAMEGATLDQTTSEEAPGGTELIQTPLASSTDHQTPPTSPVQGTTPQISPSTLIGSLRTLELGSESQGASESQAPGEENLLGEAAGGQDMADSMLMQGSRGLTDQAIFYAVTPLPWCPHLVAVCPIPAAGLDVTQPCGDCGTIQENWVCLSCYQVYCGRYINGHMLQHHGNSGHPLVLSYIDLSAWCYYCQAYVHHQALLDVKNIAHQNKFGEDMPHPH

RPMI-8226 [2] = experiment: Antiproliferative activity against human RPMI8226 cells after 48 hrs by SRB assay; format: functional; details: RPMI-8226, 48 h
In short: (§1)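 Cells were exposed to test compounds at the indicated concentrations for 48 h. They were then fixed with 10% trichloroacetic acid, stained 30 min with 0.4% SRB in 1% AcOH, and washed with 1% AcOH. Bound dye was solubilized in 10 mM Tris base and OD read at 510 nm. Lines cultured in RPMI 1640 with 20% FBS and penicillin/streptomycin, 37°C, 5% CO2.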

U-266 [3] = experiment: Antiproliferative activity against human U266 cells after 48 hrs by SRB assay; format: functional; details: U-266, 48 h; in short: as §1
NCI-H929 [4] = experiment: Antiproliferative activity against human NCI-H929 cells after 48 hrs by SRB assay; format: functional; details: NCI-H929, 48 h; in short: as §1
[5] = Antiproliferative activity against human HS5 cells after 48 hrs by SRB assay; format: cell-based; in short: as §1
[6] = Apparent permeability from apical to basolateral side in human Caco2 cells at 10 uM after 2 hrs by LC-MS/MS analysis; format: ADME, cell-based; details: Caco-2
In short: (§2)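 Caco-2 cells seeded at 8.4 × 10^4 cells/cm2 on polycarbonate inserts for 21 days. For A→B, donor was apical (HBSS/MES pH 6.5, 10 µM compound) and receiver basolateral (HBSS/HEPES pH 7.4). For B→A, donor was basolateral (HBSS/HEPES pH 7.4, 10 µM) and receiver apical (HBSS/MES pH 6.5). Incubated at 37 °C for 2 h. Receiver sampled at 30, 60, 90 and 120 min, donor at 0 and 120 min.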

[7] = Apparent permeability from basolateral to apical side in human Caco2 cells at 10 uM after 2 hrs by LC-MS/MS analysis; format: ADME, cell-based; details: Caco-2; in short: as §2
[8] = Apparent permeability from apical to basolateral side in human Caco2 cells assessed as drug recovery at 10 uM after 2 hrs by LC-MS/MS analysis; format: ADME, cell-based; details: Caco-2, read-out: Drug recovery; in short: as §2
[9] = Apparent permeability from basolateral to apical side in human Caco2 cells assessed as drug recovery at 10 uM after 2 hrs by LC-MS/MS analysis; format: ADME, cell-based; details: Caco-2, read-out: Drug recovery; in short: as §2
[10] = Efflux ratio of apparent permeability from in human Caco2 cells at 10 uM after 2 hrs by LC-MS/MS analysis; format: ADME, cell-based; details: Caco-2; in short: as §2
RPMI-8226 [11] = experiment: Cell cycle arrest in human RPMI8226 cells assessed as accumulation at sub-G1 phase at 2.5 nM after 24 hrs by propidium iodide staining based flow cytometry (reference value: 12.25%); format: functional
RPMI-8226 [12] = experiment: Cell cycle arrest in human RPMI8226 cells assessed as accumulation at G0/G1 phase at 2.5 nM after 24 hrs by propidium iodide staining based flow cytometry (reference value: 44.67%); format: functional
RPMI-8226 [13] = experiment: Cell cycle arrest in human RPMI8226 cells assessed as accumulation at S phase at 2.5 nM after 24 hrs by propidium iodide staining based flow cytometry (reference value: 19.53%); format: functional
RPMI-8226 [14] = experiment: Cell cycle arrest in human RPMI8226 cells assessed as accumulation at G2/M phase at 2.5 nM after 24 hrs by propidium iodide staining based flow cytometry (reference value: 23.94%); format: functional
U-266 [15] = experiment: Cell cycle arrest in human U266 cells assessed as accumulation at G0/G1 phase at 2.5 nM after 24 hrs by propidium iodide staining based flow cytometry (reference value: 40.29%); format: functional
U-266 [16] = experiment: Cell cycle arrest in human U266 cells assessed as accumulation at S phase at 2.5 nM after 24 hrs by propidium iodide staining based flow cytometry (reference value: 14.05%); format: functional
U-266 [17] = experiment: Cell cycle arrest in human U266 cells assessed as accumulation at G2/M phase at 2.5 nM after 24 hrs by propidium iodide staining based flow cytometry (reference value: 35.13%); format: functional
NCI-H929 [18] = experiment: Cell cycle arrest in human NCI-H929 cells assessed as accumulation at sub-G1 phase at 2.5 nM after 24 hrs by propidium iodide staining based flow cytometry (reference value: 5.59%); format: functional
NCI-H929 [19] = experiment: Cell cycle arrest in human NCI-H929 cells assessed as accumulation at G0/G1 phase at 2.5 nM after 24 hrs by propidium iodide staining based flow cytometry (reference value: 49.39%); format: functional
NCI-H929 [20] = experiment: Cell cycle arrest in human NCI-H929 cells assessed as accumulation at S phase at 2.5 nM after 24 hrs by propidium iodide staining based flow cytometry (reference value: 13.5%); format: functional
NCI-H929 [21] = experiment: Cell cycle arrest in human NCI-H929 cells assessed as accumulation at G2/M phase at 2.5 nM after 24 hrs by propidium iodide staining based flow cytometry (reference value: 31.63%); format: functional
RPMI-8226 [22] = experiment: Induction of apoptosis in human RPMI8226 cells at 2.5 nM after 24 hrs by Annexin V/propidium iodide staining based flow cytometry; format: functional, cell-based
U-266 [23] = experiment: Induction of apoptosis in human U266 cells at 2.5 nM after 24 hrs by Annexin V/propidium iodide staining based flow cytometry; format: functional, cell-based
NCI-H929 [24] = experiment: Induction of apoptosis in human NCI-H929 cells at 2.5 nM after 24 hrs by Annexin V/propidium iodide staining based flow cytometry; format: functional, cell-based
RPMI-8226 [25] = experiment: Antitumor activity against human RPMI8226 cells xenografted in nude mouse assessed as tumor growth inhibition at 1 mg/kg, iv or ip administered once in week for 35 days relative to control; format: functional; details: RPMI-8226, 840 h, read-out: TGI
In short: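 RPMI 8226 cells (1 × 10^7) implanted s.c. in eight-week-old male nude mice. At mean tumor volume 200 mm3, mice randomized into four groups (n = 8). Caliper measurement every 3–4 days, volume L×W²/2. %TGI computed from treated versus control volume changes relative to time 0.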

Mus musculus = experiment: Toxicity in nude mouse xenografted with human RPMI8226 cells assessed as death at 1 mg/kg, iv or ip administered once in week for 35 days; format: organism-based; details: in vivo, 840 h
In short: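 Male nude mice, eight weeks old, received 1 × 10^7 RPMI 8226 cells subcutaneously. At a mean tumour volume of 200 mm3 they were randomised into four groups (n = 8). Dosing was 1 mg/kg i.v./i.p. once weekly, with vehicle 0.5% EtOH/0.5% Cremophor in 5% dextran. Treatment-related deaths were recorded, and caliper measurements were taken every 3–4 days.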

O=C(NO)c1ccc(CNc2cccc3ccncc23)cc1
IC50 [1]: 3.35 nM

O=C(CCCCCCNC(=O)c1cnc(N(c2ccccc2)c2ccccc2)nc1)NO [RICOLINOSTAT]
GI50 (RPMI-8226 [2]): 6400 nM
GI50 (U-266 [3]): > 100000 nM
GI50 (NCI-H929 [4]): > 100000 nM
GI50 at 48 h [5]: > 100000 nM

O=C(NO)c1ccc(CSc2cccc3cccnc23)cc1
IC50 [1]: 9.48 nM

O=C(NO)c1ccc(C(=O)Nc2cccc3ncccc23)cc1
IC50 [1]: 525 nM

O=C(NO)c1ccc(CCc2cccc3cccnc23)cc1
IC50 [1]: 41.7 nM

O=C(NO)c1ccc(COc2cccc3cccnc23)cc1
IC50 [1]: 2.83 nM

O=C(/C=C/c1ccc(CNc2cccc3ncccc23)cc1)NO
IC50 [1]: 25.3 nM

O=C(NO)c1ccc(CNc2ccnc3ccccc23)cc1
IC50 [1]: 21.5 nM

O=C(NO)c1ccc(NCc2cccc3cccnc23)cc1
IC50 [1]: 7.4 nM

O=C(NO)c1ccc(CNc2ccc3ncccc3c2)cc1
IC50 [1]: 4.78 nM

O=C(NO)c1ccc(CNc2cccc3nccnc23)cc1
IC50 [1]: 5.89 nM

O=C(NO)c1cccc(CNc2cccc3cccnc23)c1
IC50 [1]: 1130 nM

O=C(NO)c1ccc(C(=O)Nc2cccc3cccnc23)cc1
IC50 [1]: 265 nM

COC(=O)c1ccccc1-c1c2ccc(=N)cc-2oc2cc(N)ccc12.Cl [RHODAMINE123]
Papp A→B at 2 h, 10 µM [6]: 1.16 ×10⁻⁶ cm/s
Papp B→A at 2 h, 10 µM [7]: 7.52 ×10⁻⁶ cm/s
recovery at 2 h, 10 µM [8]: 89.8%
recovery at 2 h, 10 µM [9]: 93.9%
efflux ratio at 2 h, 10 µM [10]: 6.5

O=C(NO)c1ccc(CNc2cnc3ccccc3c2)cc1
IC50 [1]: 403 nM

Cc1ccc2cccc(NCc3ccc(C(=O)NO)cc3)c2n1
IC50 [1]: 11.4 nM

O=C(/C=C/c1ccc(CNc2cccc3cccnc23)cc1)NO
IC50 [1]: 41.7 nM

O=C(NO)c1ccc(CNc2cncc3ccccc23)cc1
IC50 [1]: 2.31 nM

O=C(NO)c1ccc(CNc2ccc3cccnc3c2)cc1
IC50 [1]: 3.25 nM

O=C(NO)c1ccc(CNc2cccc3c2CCCC3)cc1
IC50 [1]: 25.3 nM

O=C(NO)c1ccc(CNc2cccc3cnccc23)cc1
IC50 [1]: 2.33 nM

CC(C)C[C@H](NC(=O)[C@H](Cc1ccccc1)NC(=O)c1cnccn1)B(O)O [BORTEZOMIB]
Activity (RPMI-8226 [11]): 10.55%
Activity (RPMI-8226 [12]): 42.97%
Activity (RPMI-8226 [13]): 15.19%
Activity (RPMI-8226 [14]): 31.53%
Activity (U-266 [15]): 32.66%
Activity (U-266 [16]): 7.8%
Activity (U-266 [17]): 32.22%
Activity (NCI-H929 [18]): 42.44%
Activity (NCI-H929 [19]): 29.87%
Activity (NCI-H929 [20]): 11.59%
Activity (NCI-H929 [21]): 16.32%
Activity (RPMI-8226 [22]): Active
Activity (U-266 [23]): Active
Activity (NCI-H929 [24]): Active
inhibition in vivo at 1 mg/kg (RPMI-8226 [25]): 70.1%
Activity (Mus musculus): Toxic

O=C(NO)c1ccc(CNc2cccc3c2CCC3)cc1
IC50 [1]: 19.6 nM

O=C(NO)c1ccc(CNc2ccc3ccccc3n2)cc1
IC50 [1]: 4.24 nM

O=C(NO)c1ccc(Nc2cccc3cccnc23)cc1
IC50 [1]: 129 nM

O=C(NO)c1ccc(CNc2cccc3cn[nH]c23)cc1
IC50 [1]: 3.56 nM
